# Laboratory results: ChEMBL document CHEMBL1125388, “New modified heterocyclic phenylalanine derivatives. Incorporation into potent inhibitors of human renin” (J Med Chem, 1992)
# Values joined by “and” are separate entries in the source; they are usually repeats but may differ in a detail not shown here. Equal entries are not always repeated.
# Molecular target: T1, Renin (Homo sapiens, UniProt P00797)
# T1 sequence (P00797 whole entry): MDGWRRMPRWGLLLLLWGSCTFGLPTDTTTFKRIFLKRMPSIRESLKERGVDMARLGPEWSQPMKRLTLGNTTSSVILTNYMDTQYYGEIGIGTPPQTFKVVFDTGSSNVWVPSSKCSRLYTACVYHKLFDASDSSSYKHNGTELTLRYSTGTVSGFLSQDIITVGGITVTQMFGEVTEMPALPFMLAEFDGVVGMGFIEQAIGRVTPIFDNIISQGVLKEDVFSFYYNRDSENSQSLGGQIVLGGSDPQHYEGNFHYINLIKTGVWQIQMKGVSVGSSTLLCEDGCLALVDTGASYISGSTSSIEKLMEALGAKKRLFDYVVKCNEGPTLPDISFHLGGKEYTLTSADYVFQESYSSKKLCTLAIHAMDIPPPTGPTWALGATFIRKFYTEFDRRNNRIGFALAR
# Assay: Inhibition of human recombinant renin
# Procedure, shortened: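 Recombinant human renin (0.05 GU/mL, set to generate 30-40 ng A1/mL per h) incubated with 20 μM human renin substrate stock, pH 5.7 phosphate buffer with BSA, EDTA and PMSF, 1% DMSO final, 37 °C for 1 h; 4 °C blank tubes. RIA (3 h room temperature, γ counting) against standard curve; IC50 reported.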
row,Structure (SMILES),IC50
1,CC(C)CC(NC(=O)[C@H](Cc1ccccc1)N1Cc2cccc3cccc(c23)C1=O)C(=O)N[C@@H](CC1CCCCC1)C(O)C(=O)OC(C)C (stereo not given in full),80 nM
2,CC(C)CC(NC(=O)[C@H](Cc1ccccc1)N1Cc2ccccc2C1=O)C(=O)N[C@@H](CC1CCCCC1)C(O)C(=O)OC(C)C (stereo not given in full),36 nM
3,COC(=O)C(O)[C@H](CC1CCCCC1)NC(=O)C(CC(C)C)NC(=O)[C@H](Cc1ccccc1)N1Cc2ccccc2C1=O (stereo not given in full),23 nM
4,COC(=O)C(O)[C@H](CC1CCCCC1)NC(=O)C(Cc1cnc[nH]1)NC(=O)[C@H](Cc1ccccc1)N1Cc2ccccc2C1=O (stereo not given in full),186 nM

# The remaining lines, values ahead:
row,IC50,Structure (SMILES)
1,141 nM,CC(C)CC(NC(=O)[C@H](Cc1ccccc1)N1CC2CCCN2C1=O)C(=O)N[C@@H](CC1CCCCC1)C(O)C(=O)OC(C)C (stereo not given in full)
2,8 nM and 24 nM,COC(=O)C(O)[C@H](CC1CCCCC1)NC(=O)C(CC(C)C)NC(=O)[C@H](Cc1ccccc1)NC(=O)OC(C)(C)C (stereo not given in full)
3,100 nM,CC(C)CC(NC(=O)[C@H](Cc1ccccc1)N1Cc2nccn2C1=O)C(=O)N[C@@H](CC1CCCCC1)C(O)C(=O)OC(C)C (stereo not given in full)
4,157 nM,CC(C)CC(NC(=O)[C@H](Cc1ccccc1)N1CCCC1=O)C(=O)N[C@@H](CC1CCCCC1)C(O)C(=O)OC(C)C (stereo not given in full)
5,16 nM,CCCC[C@H](NC(=O)[C@H](Cc1ccccc1)N1Cc2ccccc2C1=O)C(=O)N[C@@H](CC1CCCCC1)C(O)C(=O)OC(C)C (stereo not given in full)
6,391 nM,COC(=O)C(O)[C@H](CC1CCCCC1)NC(=O)C(CC(C)C)NC(=O)[C@H](Cc1ccccc1)N1C(=O)c2cccc3cccc(c23)C1=O (stereo not given in full)
7,207 nM,COC(=O)C(O)[C@H](CC1CCCCC1)NC(=O)C(CC(C)C)NC(=O)[C@H](Cc1ccccc1)N1Cc2ncccc2C1=O (stereo not given in full)
8,8.9 nM,CCC[C@H](NC(=O)[C@H](Cc1ccccc1)N1Cc2ccccc2C1=O)C(=O)N[C@@H](CC1CCCCC1)C(O)C(=O)OC(C)C (stereo not given in full)

# Molecular target: T2, Renin (Homo sapiens) (UniProt P00797)
# T2 sequence (whole entry): T1 sequence (P00797 whole entry)
# Assay: Inhibition of human recombinant renin at 1 uM
row,inhibition,Structure (SMILES)
1,86.4%,COC(=O)C(O)[C@H](CC1CCCCC1)NC(=O)C(CC(C)C)NC(=O)[C@H](Cc1ccccc1)N1CC(C)(C)OC1=O (stereo not given in full)
2,76%,COC(=O)C(O)[C@H](CC1CCCCC1)NC(=O)C(CC(C)C)NC(=O)[C@H](Cc1ccccc1)N1C(=O)OC(C)(C)C1C (stereo not given in full)
3,45%,COC(=O)C(O)[C@H](CC1CCCCC1)NC(=O)C(CC(C)C)NC(=O)[C@H](Cc1ccccc1)N1C(=O)c2ccccc2C1=O (stereo not given in full)
